Consider nine compounds from ChEMBL document CHEMBL1123062, “Relationship between structure and antineoplastic activity of (arylsulfonyl)hydrazones of 4-pyridinecarboxaldehyde” (1985).

For the first assay, the system named is P388. The assay is described as follows: Compound was evaluated for antitumor activity in mice (control group) bearing P388 leukemic cells from average survival time. Type of assay: functional, Mus musculus. Summed up:
(§1)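 Ascites forms of Sarcoma 180 or P388 leukemia carried in CDF-1 mice. Recipients were implanted from donors with 7-day tumor growth. Compound given once daily for six consecutive days starting 24 h after implantation, with a tested range of 50–200 mg/kg per day. Hydrochloride salt solutions were adjusted to pH 6.5–7.0. Survival time was averaged, days ± SE. Body weight was tracked as a toxicity indicator.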
In turn, `Cc1ccc(S(=O)(=O)N/N=C/c2ccc([N+](=O)[O-])cc2)cc1.Cl` had a Time of 14.2 days.

Compound `COc1ccc(S(=O)(=O)N/N=C/c2ccncc2)cc1OC.Cl` had a Time of 14.8 days.

For `Cl.O=S(=O)(N/N=C/c1ccncc1)c1ccccc1`, the Time came to 14.6 days.

For the compound `CC(=O)Nc1ccc(S(=O)(=O)N/N=C/c2ccncc2)cc1.Cl`, the Time was determined as 14.6 days.

With `Cl.O=S(=O)(N/N=C/c1ccncc1)c1ccc(Cl)cc1`, the Time was found to be 14.8 days.

`Cc1cc(C)c(S(=O)(=O)N/N=C/c2ccc([N+](=O)[O-])cc2)c(C)c1.Cl` gave a Time of 14.2 days.

The next assay has as its system P388. As to the kind of experiment: Compound was evaluated for antitumor activity in mice bearing P388 leukemic cells from average survival time. Type of assay: functional, Mus musculus. In short, it runs like this: as §1
In turn, `Cc1ccc(S(=O)(=O)N/N=C/c2ccc([N+](=O)[O-])cc2)cc1.Cl` came in with a Time of 15.2 days.

As for `COc1ccc(S(=O)(=O)N/N=C/c2ccncc2)cc1OC.Cl`, the Time came out at 17.6 days.

Take `Cl.O=S(=O)(N/N=C/c1ccncc1)c1ccccc1`: the Time stood at 18 days.

Take `CC(=O)Nc1ccc(S(=O)(=O)N/N=C/c2ccncc2)cc1.Cl`: the Time turned out to be 17.6 days.

`Cl.O=S(=O)(N/N=C/c1ccncc1)c1ccc(Cl)cc1`: the Time worked out at 16.6 days.

The compound `Cc1cc(C)c(S(=O)(=O)N/N=C/c2ccc([N+](=O)[O-])cc2)c(C)c1.Cl` displayed a Time of 17.2 days.

The subject of the next assay is P388. As to the kind of experiment: Compound was evaluated for antitumor activity in mice bearing P388 leukemic cells, and average change in body weight from onset to the termination of drug therapy. Type of assay: functional, Mus musculus. In short, it runs like this: (§2)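 Ascitic Sarcoma 180 or P388 leukemia carried in CDF-1 mice; recipients transplanted from donors bearing 7-day tumors. Compound given once daily for six consecutive days from 24 h after implantation, over 50–200 mg/kg per day; hydrochloride salt solutions adjusted to pH 6.5–7.0. Mice weighed; % body-weight change onset to end of therapy taken as host toxicity; maximum effective daily dose reported from survival prolongation.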
Take `COc1ccc(S(=O)(=O)N/N=C/c2ccncc2)cc1OC.Cl`: the Weight change is listed as -3%.

The next assay relates to P388. The assay is described as follows: Compound was evaluated for average change in body weight from onset to the termination of drug therapy in mice bearing P388 leukemic cells. Type of assay: functional, Mus musculus. In short, it runs like this:
as §2
`Cc1ccc(S(=O)(=O)N/N=C/c2ccc([N+](=O)[O-])cc2)cc1.Cl`: the Weight change is listed as -3%.

As for `Cl.O=S(=O)(N/N=C/c1ccncc1)c1ccccc1`, the Weight change is -3.1%.

Turning to `Cc1cc(C)c(S(=O)(=O)N/N=C/c2ccc([N+](=O)[O-])cc2)c(C)c1.Cl`, the Weight change was -3.5%.

The next assay deals with P388. The assay is described as follows: Maximum effective daily dose required to inhibit the tumors of P388 leukemia. It is filed as functional, Mus musculus. In short, it runs like this:
as §2
As for `Cc1ccc(S(=O)(=O)N/N=C/c2ccc([N+](=O)[O-])cc2)cc1.Cl`, the Dose is 200 mg/kg.

Turning to `COc1ccc(S(=O)(=O)N/N=C/c2ccncc2)cc1OC.Cl`, the Dose was 100 mg/kg.

In turn, `Cl.O=S(=O)(N/N=C/c1ccncc1)c1ccccc1` gave a Dose of 150 mg/kg.

Compound `CC(=O)Nc1ccc(S(=O)(=O)N/N=C/c2ccncc2)cc1.Cl` yielded a Dose of 150 mg/kg.

With `Cl.O=S(=O)(N/N=C/c1ccncc1)c1ccc(Cl)cc1`, the Dose was 200 mg/kg.

As to `Cc1cc(C)c(S(=O)(=O)N/N=C/c2ccc([N+](=O)[O-])cc2)c(C)c1.Cl`, the Dose was 150 mg/kg.

The species named for the next assay is Mus musculus. As to the kind of experiment: Ratio of average survival time of treated to control mice bearing P388 leukemia. It is filed as functional. In short, it runs like this:
(§3)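 In CDF-1 mice bearing ascitic P388 leukemia or Sarcoma 180 from 7-day donors, dosing ran once daily for six days from 24 h post-implant (range 50–200 mg/kg/day; HCl salts adjusted to pH 6.5–7.0). % T/C was the average survival time of treated over control animals × 100, reported at the maximum effective daily dose.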
The term T/C denotes the result in the treated group divided by that in the control group, in per cent. In the case of `Cc1ccc(S(=O)(=O)N/N=C/c2ccc([N+](=O)[O-])cc2)cc1.Cl`, the T/C is on record as 107%.

As for `COc1ccc(S(=O)(=O)N/N=C/c2ccncc2)cc1OC.Cl`, the T/C is on record as 119%.

As to `Cl.O=S(=O)(N/N=C/c1ccncc1)c1ccccc1`, the T/C worked out at 123%.

On to `CC(=O)Nc1ccc(S(=O)(=O)N/N=C/c2ccncc2)cc1.Cl`, for which the T/C stood at 121%.

As for `Cl.O=S(=O)(N/N=C/c1ccncc1)c1ccc(Cl)cc1`, the T/C came out at 112%.

As for `Cc1cc(C)c(S(=O)(=O)N/N=C/c2ccc([N+](=O)[O-])cc2)c(C)c1.Cl`, the T/C is 121%.

A further assay is filed under the species Mus musculus. The assay is described as follows: Ratio of average survival time of treated to control mice bearing sarcoma 180 ascites cells. Type of assay: functional. Summed up: as §3
On to `CN(/N=C/c1ccncc1)S(=O)(=O)c1ccc(Cl)cc1.Cl`, for which the T/C is given as 110%.

Regarding `Cc1ccc(S(=O)(=O)N/N=C/c2ccc([N+](=O)[O-])cc2)cc1.Cl`, the T/C was 197%.

For `COc1ccc(S(=O)(=O)N/N=C/c2ccncc2)cc1OC.Cl`, the T/C was 278%.

For the compound `Cl.O=S(=O)(N/N=C/c1ccncc1)c1ccccc1`, the T/C is 225%.

In the case of `CC(=O)Nc1ccc(S(=O)(=O)N/N=C/c2ccncc2)cc1.Cl`, the T/C is on record as 288%.

`Cl.O=S(=O)(N/N=C/c1ccncc1)c1ccc(Cl)cc1`: the T/C came out at 242%.

For the compound `Cc1cc(C)c(S(=O)(=O)N/N=C/c2ccc([N+](=O)[O-])cc2)c(C)c1.Cl`, the T/C is on record as 231%.

Take `Cc1ccc(S(=O)(=O)N/N=C/c2ccncc2)cc1`: the T/C is reported as 222%.

Turning to `C/C(=N\NS(=O)(=O)c1c(C)cc(C)cc1C)c1ccncc1`, the T/C is 123%.

The species named for the next assay is Mus musculus. The assay is described as follows: Average change in body weight from onset to the termination of drug therapy in mice bearing sarcoma 180 ascites cells. Type of assay: functional. In short, it runs like this:
as §2
As to `CN(/N=C/c1ccncc1)S(=O)(=O)c1ccc(Cl)cc1.Cl`, the Weight change was -4.2%.

With `Cc1ccc(S(=O)(=O)N/N=C/c2ccc([N+](=O)[O-])cc2)cc1.Cl`, the Weight change was -17.4%.

In the case of `COc1ccc(S(=O)(=O)N/N=C/c2ccncc2)cc1OC.Cl`, the Weight change is on record as -9.1%.

As to `Cl.O=S(=O)(N/N=C/c1ccncc1)c1ccccc1`, the Weight change was -8.6%.

For `CC(=O)Nc1ccc(S(=O)(=O)N/N=C/c2ccncc2)cc1.Cl`, the Weight change is recorded as -5.2%.

Turning to `Cl.O=S(=O)(N/N=C/c1ccncc1)c1ccc(Cl)cc1`, the Weight change is on record as -5.4%.

As to `Cc1cc(C)c(S(=O)(=O)N/N=C/c2ccc([N+](=O)[O-])cc2)c(C)c1.Cl`, the Weight change was -10.2%.

In the case of `Cc1ccc(S(=O)(=O)N/N=C/c2ccncc2)cc1`, the Weight change is -16.7%.

Test system in the next assay: not listed separately
The assay is described as follows: Compound was evaluated for average change in body weight from onset to the termination of drug therapy in mice bearing sarcoma 180 ascites cells. Type of assay: functional, Mus musculus. Summed up:
as §2
With `C/C(=N\NS(=O)(=O)c1c(C)cc(C)cc1C)c1ccncc1`, the Change of weight amounted to 3.2%.

Test system in the next assay: not listed separately
As to the kind of experiment: Maximum effective daily dose required to inhibit the tumors of sarcoma 180 ascites cells. It is filed as functional, Mus musculus. Summed up: as §2
In turn, `CN(/N=C/c1ccncc1)S(=O)(=O)c1ccc(Cl)cc1.Cl` registered a Dose of 100 mg/kg.

With `Cc1ccc(S(=O)(=O)N/N=C/c2ccc([N+](=O)[O-])cc2)cc1.Cl`, the Dose was found to be 100 mg/kg.

Compound `COc1ccc(S(=O)(=O)N/N=C/c2ccncc2)cc1OC.Cl` showed a Dose of 200 mg/kg.

For `Cl.O=S(=O)(N/N=C/c1ccncc1)c1ccccc1`, the Dose is 100 mg/kg.

`CC(=O)Nc1ccc(S(=O)(=O)N/N=C/c2ccncc2)cc1.Cl` displayed a Dose of 150 mg/kg.

Turning to `Cl.O=S(=O)(N/N=C/c1ccncc1)c1ccc(Cl)cc1`, the Dose came out at 150 mg/kg.

Compound `Cc1cc(C)c(S(=O)(=O)N/N=C/c2ccc([N+](=O)[O-])cc2)c(C)c1.Cl` returned a Dose of 100 mg/kg.

`Cc1ccc(S(=O)(=O)N/N=C/c2ccncc2)cc1`: the Dose was found to be 100 mg/kg.

`C/C(=N\NS(=O)(=O)c1c(C)cc(C)cc1C)c1ccncc1` had a Dose of 100 mg/kg.

Test system in a further assay: not listed separately
As to the kind of experiment: Compound was evaluated for antitumor activity in mice (control group) bearing sarcoma 180 ascites cells from average survival time. Type of assay: functional, Mus musculus. Summed up:
as §1
`CN(/N=C/c1ccncc1)S(=O)(=O)c1ccc(Cl)cc1.Cl` came in with a Time of 14.6 days.

On to `Cc1ccc(S(=O)(=O)N/N=C/c2ccc([N+](=O)[O-])cc2)cc1.Cl`, for which the Time was 15 days.

In the case of `COc1ccc(S(=O)(=O)N/N=C/c2ccncc2)cc1OC.Cl`, the Time amounted to 11.8 days.

`CC(=O)Nc1ccc(S(=O)(=O)N/N=C/c2ccncc2)cc1.Cl`: the Time is 11.8 days.

As for `Cl.O=S(=O)(N/N=C/c1ccncc1)c1ccc(Cl)cc1`, the Time worked out at 11.8 days.

As for `Cc1ccc(S(=O)(=O)N/N=C/c2ccncc2)cc1`, the Time was determined as 14.6 days.

Compound `C/C(=N\NS(=O)(=O)c1c(C)cc(C)cc1C)c1ccncc1` came in with a Time of 16.8 days.

Test system in the next assay: not listed separately
As to the kind of experiment: Compound was evaluated for antitumor activity in mice bearing sarcoma 180 ascites cells and average survival time. It is filed as functional, Mus musculus. Summed up:
as §1
For the compound `Cl.O=S(=O)(N/N=C/c1ccncc1)c1ccccc1`, the Time amounted to 32 days.

`Cc1cc(C)c(S(=O)(=O)N/N=C/c2ccc([N+](=O)[O-])cc2)c(C)c1.Cl` came in with a Time of 26.4 days.

Test system in the next assay: not listed separately
As to the kind of experiment: Compound was evaluated for antitumor activity in mice bearing sarcoma 180 ascites cells from average survival time. It is filed as functional, Mus musculus. In short, it runs like this: as §1
`CN(/N=C/c1ccncc1)S(=O)(=O)c1ccc(Cl)cc1.Cl` came in with a Time of 16 days.

For `Cc1ccc(S(=O)(=O)N/N=C/c2ccc([N+](=O)[O-])cc2)cc1.Cl`, the Time was 29.6 days.

With `COc1ccc(S(=O)(=O)N/N=C/c2ccncc2)cc1OC.Cl`, the Time was 32.8 days.

In turn, `CC(=O)Nc1ccc(S(=O)(=O)N/N=C/c2ccncc2)cc1.Cl` had a Time of 34 days.

Turning to `Cl.O=S(=O)(N/N=C/c1ccncc1)c1ccc(Cl)cc1`, the Time is 28.6 days.

`Cc1ccc(S(=O)(=O)N/N=C/c2ccncc2)cc1` yielded a Time of 32.4 days.

`C/C(=N\NS(=O)(=O)c1c(C)cc(C)cc1C)c1ccncc1` returned a Time of 20.6 days.

Test system in a further assay: not listed separately
As to the kind of experiment: Compound was evaluated for antitumor activity in mice (control group) bearing sarcoma 180 ascites cells and average survival time. Type of assay: functional, Mus musculus. In short, it runs like this:
as §1
`Cl.O=S(=O)(N/N=C/c1ccncc1)c1ccccc1`: the Time came to 14.2 days.

In turn, `Cc1cc(C)c(S(=O)(=O)N/N=C/c2ccc([N+](=O)[O-])cc2)c(C)c1.Cl` returned a Time of 11.4 days.

In another assay the test system is P388. The assay is described as follows: Compound was evaluated for antitumor activity in mice bearing P388 leukemic cells, and average change in body weight from onset to the termination of therapy. It is filed as functional, Mus musculus. In short, it runs like this:
as §2
For `CC(=O)Nc1ccc(S(=O)(=O)N/N=C/c2ccncc2)cc1.Cl`, the Weight change is recorded as -3.1%.

Regarding `Cl.O=S(=O)(N/N=C/c1ccncc1)c1ccc(Cl)cc1`, the Weight change was -5.4%.
